Bioassay records from PubChem.
In the library only some 3.1% were active in any assay of this set; here they are far more common.
GPR7 antag = blocks human GPR7 receptor signaling. 290,000 compounds, 1.1% hits. GPR7-expressing cells, fluorescence antagonist assay. AID 1861. inhibition, % at 4.4 µM; in the data active = inhibition above about 16%, passing the limit was not always enough;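 also: cells stimulated with the agonist NPW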
Target sequence (P48145 whole entry, looked up): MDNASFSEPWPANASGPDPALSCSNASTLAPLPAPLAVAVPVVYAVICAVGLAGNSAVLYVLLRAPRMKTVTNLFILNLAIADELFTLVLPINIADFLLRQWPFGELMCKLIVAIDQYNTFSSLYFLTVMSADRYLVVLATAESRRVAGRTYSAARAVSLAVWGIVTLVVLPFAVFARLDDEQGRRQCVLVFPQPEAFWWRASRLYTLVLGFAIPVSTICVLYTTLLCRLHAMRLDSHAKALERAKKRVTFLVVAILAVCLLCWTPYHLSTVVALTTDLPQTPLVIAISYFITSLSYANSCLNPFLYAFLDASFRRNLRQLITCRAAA
GalR3 antag = human GalR3 antagonism | O60755 | HEK293 GalR3-CNG cAMP membrane potential fluorescence; galR3 body fused to GalR1 C-terminus | inhibition, % at 3 µM | 360,000 compounds, 0.44% hits | AID 651719;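 active = inhibition above the screen-wide average plus 3 SD, cut at about 13% in these data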;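 also: forskolin and galanin both at EC90 stimulate the cells; cAMP rise reported by CNG channel membrane potential dye signal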
CHO parental Ca = counter-screen for OX1R antagonists: effect in parental CHO cells; inhibition, % at 5.6 µM; parental CHO-K1, ATP-induced calcium, Fluo-8 fluorescence; 330,000 compounds, 0.63% hits;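 active = inhibition above that plate's mean sample inhibition plus 3 SD, cut at about 26% in these data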
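Test system: parental CHO cells; detection: calcium-sensitive Fluo-8 fluorescence; evaluation: percent inhibition of calcium signal; also added: ATP as calcium-mobilizing challenge; repeats: one well per compound; control set: ATP-challenged DMSO wells low, unchallenged DMSO wells high; compound: single nominal dose of 5.6 µM per compound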
OX1R antag-1 = antagonists of human orexin 1 receptor (OX1R). O43613. OX1R-expressing cells, FRET antagonist read-out. inhibition, % at 6.6 µM. 330,000 compounds, 1.8% hits. AID 485270; in the data active = inhibition mostly above about 38%, no sharp cut-off; inactive = mostly below about 40%
Target sequence (O43613 whole entry, looked up): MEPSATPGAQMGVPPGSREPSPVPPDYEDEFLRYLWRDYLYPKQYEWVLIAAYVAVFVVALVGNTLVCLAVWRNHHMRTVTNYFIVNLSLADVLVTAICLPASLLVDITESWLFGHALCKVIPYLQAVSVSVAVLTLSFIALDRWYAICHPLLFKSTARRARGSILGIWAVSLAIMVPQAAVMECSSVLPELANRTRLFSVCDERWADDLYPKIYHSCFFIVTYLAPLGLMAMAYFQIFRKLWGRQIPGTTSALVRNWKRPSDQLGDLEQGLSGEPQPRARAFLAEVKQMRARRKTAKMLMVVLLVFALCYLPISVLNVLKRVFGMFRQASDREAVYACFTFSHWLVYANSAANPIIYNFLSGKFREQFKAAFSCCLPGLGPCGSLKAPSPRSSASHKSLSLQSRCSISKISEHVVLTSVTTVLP
OX1R antag-2 = human HCRTR1 antagonism; O43613; CHO/OX1R cells, Fluo-8 calcium fluorescence, orexin A; inhibition, % at 5 µM; 330,000 compounds, 0.43% hits; AID 434989;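 active = inhibition above its plate's threshold, mean inhibition of all tested compounds on the plate plus 3 SD, cut at about 37% in these data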
Large screens that a line does not name were inactive.

CNC(=O)c1c(NC(=O)c2cccc(C)c2)sc2c1CCC2	OX1R antag-1 44.2
Cc1cccc(CSC(=N)N)c1	none
Cc1ccc(C)c(N(C(=O)c2csnn2)C(C(=O)NC2CCCC2)c2ccncc2)c1 (centres undefined)	none
O=C(Nc1c(-c2ccc(Cl)cc2)[nH][nH]c1=O)c1ccccn1	none (no result: GPR7 antag, CHO parental Ca, OX1R antag-1, OX1R antag-2)
CCOC(=O)CN1C(=O)[C@]2(OCCC=C[C@H]2C)c2ccccc21	none (no result: GPR7 antag, CHO parental Ca, OX1R antag-1, OX1R antag-2)
O=C(Nc1ccccc1Cl)c1cc[n+](Cc2ccc([N+](=O)[O-])cc2)cc1	OX1R antag-1 40.0
CCCC(=O)c1ccc(N2CCN(C(=O)c3ccccc3Br)CC2)c(F)c1	CHO parental Ca 52.1
COc1ccc(O)c(-c2cn[nH]c2-c2cccs2)c1	GPR7 antag 19.7
COC(=O)c1c(NC(=O)c2ccco2)sc(C)c1C	OX1R antag-1 58.8
COc1ccc(Br)cc1CSC(=N)N	none
Cc1ccc(S(=O)(=O)NCCOCCNS(=O)(=O)c2ccc(C)cc2)cc1	none
O=C(Nc1cccc2ccccc12)c1ccc([N+](=O)[O-])o1	none
CCOC(=O)C1CCN(C(=O)COC(=O)c2ccc([N+](=O)[O-])o2)CC1	OX1R antag-1 32.8 (no result: GPR7 antag)
CCOC(=O)C1CCCN(c2ncnc3c2oc2ccccc23)C1 (centres undefined)	CHO parental Ca 40, OX1R antag-1 89, OX1R antag-2 55
CN(Cc1ccccc1)C(=O)c1ccc([N+](=O)[O-])o1	OX1R antag-1 54
CN(C(=O)C1CCCN(c2ncnc3c2nc2n3CCCCC2)C1)c1cccc(Cl)c1 (centres undefined)	OX1R antag-1 40.3
CC1CCCN(C(=O)c2ccc([N+](=O)[O-])o2)C1 (centres undefined)	none
CCOC(=O)c1[nH]c2ccccc2c1NC(=O)NC(C)C	none
O=c1[nH]c2ccccc2nc1-c1c[nH]c2ccccc12	OX1R antag-1 61.8
COc1ccc([C@@H]2CC=C(C(=O)O)[C@H](c3cccc(Cl)c3)N2S(=O)(=O)c2ccc(Cl)cc2)cc1	OX1R antag-1 61.9 (no result: GPR7 antag)
CCN(CC)S(=O)(=O)c1ccc(NC(=O)CSc2nnc(-c3cccc(OC)c3)n2C)cc1	none
COC(=O)N(NC(=O)C(O)(CCC(C)C)CCC(C)C)c1ccccc1	GPR7 antag 24
CC(=O)Nc1ccc(O)c(-c2nc3ccccc3s2)c1	none
Cc1ccc([C@H]2C(C(=O)O)=CC[C@@H](c3ccc(Cl)cc3)N2S(=O)(=O)c2ccc(C)cc2)cc1	OX1R antag-1 39.5 (no result: GPR7 antag)
COC(=O)[C@]12C[C@H](CC(=O)N3CCSCC3)C(=O)N(Cc3ccccc3)C1=C[C@H](C(C)C)O[C@@H]2C1CC1	none (no result: GPR7 antag, CHO parental Ca, OX1R antag-1, OX1R antag-2)
CCC(=O)NC(Nc1sc2c(c1C(=O)OC)CCCC2)(C(F)(F)F)C(F)(F)F	CHO parental Ca 45.6
CC(C)c1ccc2[nH]c(O)c(N=NC(=O)c3cccc(S(=O)(=O)Nc4ccccc4Cl)c3)c2c1	none
CCOc1ccc2[nH]c3c(N4CCN(c5ccccn5)CC4)ncnc3c2c1	OX1R antag-1 60.8
Cc1ccc2[nH]c3c(N4CCCCCC4)ncnc3c2c1	none (no result: GalR3 antag, CHO parental Ca, OX1R antag-1, OX1R antag-2)
Cc1ccc(C(=O)Nc2nnc(S(=O)(=O)Nc3ccccc3C)s2)cc1C	none (no result: GalR3 antag)
Cc1cccc(NC(=O)c2ccc([N+](=O)[O-])o2)c1C	OX1R antag-1 76.1
O=C(NC1CCCC1)C1C(c2ccc(C(F)(F)F)cc2)=Nc2ccccc2N1C(=O)c1cc2ccccc2[nH]1 (centres undefined)	none (no result: GPR7 antag, CHO parental Ca, OX1R antag-1, OX1R antag-2)
Cc1c(C(=O)O)nn(-c2ccccc2)c(=O)c1C#N	OX1R antag-1 59.5 (no result: GalR3 antag)
CC(=O)C1=CCC(c2ccc(Cl)cc2)N(S(=O)(=O)c2ccccc2C)C1 (centres undefined)	none (no result: GPR7 antag, CHO parental Ca, OX1R antag-1, OX1R antag-2)
COc1ccc(-c2sc3cc(OC)c(OC)cc3c2-c2ccc(O)cc2)cc1	OX1R antag-1 38.3 (no result: GPR7 antag)
Cc1c(C(=O)NCc2ccc(C(C)C)cc2)sc(=O)n1Cc1cccc(F)c1	none (no result: GPR7 antag, CHO parental Ca, OX1R antag-1, OX1R antag-2)
CCOC(=O)c1c(-c2ccccc2)oc2ccc(OC(C)=O)cc12	OX1R antag-1 64
CN(C)c1ccc(NC(=O)CSc2nnc(-c3cccs3)n2Cc2ccco2)cc1	OX1R antag-1 47.0
Cc1ccc(S(=O)(=O)c2ccc([N+](=O)[O-])cn2)cc1	none
O=C(c1ccccc1)N1CCN(C(=O)c2ccc([N+](=O)[O-])cc2)CC1	none
COc1ccc(Cn2cc(CN3[C@@H](c4ccccc4)COc4cc(Br)ccc4S3(=O)=O)nn2)cc1	none (no result: GPR7 antag, CHO parental Ca, OX1R antag-1, OX1R antag-2)
Cc1c(C(=O)Nc2ccncc2)sc2nc(-c3ccc(F)cc3)cn12	CHO parental Ca 77 (no result: GalR3 antag)
CC1(C(=O)NCc2ccccc2)CN(S(C)(=O)=O)CC(=O)N1CCc1c[nH]c2ccccc12 (centres undefined)	none (no result: GPR7 antag, CHO parental Ca, OX1R antag-1, OX1R antag-2)
CCOc1cc(C)c(S(=O)(=O)Nc2ccc3cn[nH]c3c2)cc1C	CHO parental Ca 48 (no result: GalR3 antag)
Nc1nc2n(n1)C(c1cccc(Cl)c1)CC(c1ccc(F)cc1)N2 (centres undefined)	GPR7 antag 18.6
CSc1ccccc1NC(=O)c1cc(-c2ccco2)on1	OX1R antag-1 66
COC(=O)N/N=C/c1ccc(-c2ccc(C)c(Cl)c2)o1	none
CC(C)C[C@H]1COc2cc(NCCO)ccc2S(=O)(=O)N1	none (no result: GPR7 antag, CHO parental Ca, OX1R antag-1, OX1R antag-2)
C=CCN(C)CC/C=C1\c2ccccc2CSc2ccccc21	none
CCOc1cc(CNc2ccc3[nH]c(=O)[nH]c3c2)ccc1OCC(=O)NC(C)(C)C	none
CCCOCCOC(=O)c1[nH]c2c(c1C)C(=O)CC(c1cc(OC)ccc1OC)C2 (centres undefined)	GPR7 antag 20
NS(=O)(=O)c1cccc(NS(=O)(=O)c2ccc(/C=C/C(=O)OCC(=O)c3ccc(Br)cc3)cc2)c1	CHO parental Ca 25.2
CC(C)(C)c1ccc(NC(=O)COC(=O)c2ccc([N+](=O)[O-])s2)cc1	none
O=C(CSc1nc2ccc(Cl)cc2[nH]1)NCc1ccco1	none
Cc1ccc(OC(=O)N(C)C[C@H]2OCc3cn(nn3)CCCC(=O)N([C@@H](C)CO)C[C@@H]2C)cc1	none (no result: GPR7 antag, CHO parental Ca, OX1R antag-1, OX1R antag-2)
CCC1Sc2ccc(S(=O)(=O)CCC(=O)Nc3ccc(C(=O)OC)cc3)cc2NC1=O (centres undefined)	CHO parental Ca 100.4
O=[N+]([O-])c1cc([N+](=O)[O-])c2nonc2c1Nc1ccc(O)cc1	OX1R antag-1 76.4
CCn1c(SCC(=O)c2cc(C)n(CC3CCCO3)c2C)nc2ccccc21 (centres undefined)	OX1R antag-1 76.7
O=C(Nc1nc2c(s1)COc1ccccc1-2)c1cccs1	OX1R antag-1 56.0 (no result: GalR3 antag)
CC(C)CN(C(=O)COC(=O)c1ccc([N+](=O)[O-])o1)C1CCS(=O)(=O)C1 (centres undefined)	OX1R antag-1 74.7
COc1ccc(-c2csc(NC(=O)CS(=O)(=O)c3ccccc3)n2)cc1	none (no result: GPR7 antag)
O=S1(=O)C[C@@H](N2CCC(Cc3ccccc3)CC2)[C@H](COCc2ccccc2)N1	none (no result: GPR7 antag, CHO parental Ca, OX1R antag-1, OX1R antag-2)
CC(CNC(=O)[C@@H](Cc1ccccc1)NC(=O)[C@H]1O[C@@H](n2cnc3c(=O)[nH]c(N)nc32)[C@H](O)[C@@H]1O)c1ccccc1 (some centres undefined)	none (no result: GPR7 antag, CHO parental Ca, OX1R antag-1, OX1R antag-2)
